From ChEMBL document CHEMBL1153060, “Part 1: Structure-Activity Relationship (SAR) investigations of fused pyrazoles as potent, selective and orally available inhibitors of p38alpha mitogen-activated protein kinase” (Bioorg Med Chem Lett, 2009)
≈ marks a conversion by molar mass, not a printed value.

What was measured:
[1] = molecular target: Mitogen-activated protein kinase 14 (Homo sapiens, UniProt Q16539); experiment: Inhibition of human recombinant p38alpha assessed as phosphorylation of ATF2 by scintillation proximity assay
Blood = experiment: Inhibition of TNF-alpha-stimulated IL8 production in human whole blood incubated for 1 hr before TNFalpha challenge measured after 16 to 18 hrs; type: functional, tissue-based
Summary of the method: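 Human whole blood diluted to 50% and stimulated with TNFα, with IL-8 secretion as read-out. IC50 is the mean of at least three independent dose–response curves, or of two where flagged.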

THP-1 = experiment: Inhibition of LPS-induced TNFalpha release in human THP1 cells after 3 hrs; type: functional, cell-based; settings: THP-1, 3 h
Summary of the method: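 THP1 cell line challenged with LPS, with TNFα secretion as read-out. IC50 is the mean of at least three independent dose–response curves, or of two where flagged.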

[2] = Solubility in simulated intestinal fluid; type: physicochemical
[3] = Solubility in 0.01N HCl; type: physicochemical
[4] = Solubility in phosphate buffered saline; type: physicochemical
[5] = AUC (0 to infinity) in Sprague-Dawley rat at 2 mg/kg, po; type: ADME, organism-based; design: time infinity, dose 2 mg/kg, route oral; settings: plasma
Summary of the method: (§1)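 Male Sprague–Dawley rats given 2.0 mg/kg iv (in DMSO) or 2.0 mg/kg po. Values are the mean of three rats. Reported parameters are CL, Vdss, t1/2, AUC(0-inf) and oral F.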

[6] = Clearance in Sprague-Dawley rat at 2 mg/kg, iv; type: ADME, organism-based; design: dose 2 mg/kg, route intravenous; settings: in vivo; summary of the method: as §1
[7] = Half life in Sprague-Dawley rat at 2 mg/kg, iv; type: ADME, organism-based; design: dose 2 mg/kg, route intravenous; settings: in vivo; summary of the method: as §1
[8] = Oral bioavailability in Sprague-Dawley rat at 2 mg/kg; type: ADME, organism-based; settings: in vivo; summary of the method: as §1
[9] = Volume of distribution at steady state in Sprague-Dawley rat at 2 mg/kg, iv; type: ADME, organism-based; design: dose 2 mg/kg, route intravenous; settings: in vivo, read-out: Vdss; summary of the method: as §1
Rattus norvegicus [10] = experiment: Inhibition of LPS-induced TNFalpha production in Lewis rat at 0.1 mg/kg, po administered 60 mins prior to LPS challenge measured after 90 mins by ELISA
Rattus norvegicus [11] = experiment: Inhibition of LPS-induced TNFalpha production in Lewis rat at 0.3 mg/kg, po administered 60 mins prior to LPS challenge measured after 90 mins by ELISA
Rattus norvegicus [12] = species on record: Rattus norvegicus; experiment: Plasma concentration in Lewis rat at ED50; type: ADME, organism-based; settings: in vivo
Rattus norvegicus [13] = experiment: Inhibition of LPS-induced TNFalpha production in Lewis rat at 0.01 mg/kg, po administered 60 mins prior to LPS challenge measured after 90 mins by ELISA
Rattus norvegicus [14] = experiment: Inhibition of LPS-induced TNFalpha production in Lewis rat at 0.03 mg/kg, po administered 60 mins prior to LPS challenge measured after 90 mins by ELISA
Cytochrome P450 2D6 = Cytochrome P450 2D6 (Homo sapiens, UniProt P10635); experiment: Inhibition of CYP2D6; type: ADME
[15] = Protein binding in rat plasma by ultrafiltration method; settings: read-out: PPB (converted)
[16] = Ratio of drug level in brain to plasma in Lewis rat; type: ADME; settings: read-out: BPR
Rattus norvegicus [17] = experiment: Inhibition of LPS-induced TNFalpha production in po dosed Lewis rat administered 60 mins prior to LPS challenge measured after 90 mins by ELISA
Cytochrome P450 2C9 = Cytochrome P450 2C9 (Homo sapiens, UniProt P11712); experiment: Inhibition of CYP2C9; type: ADME
Cytochrome P450 2C19 = Cytochrome P450 2C19 (Homo sapiens, UniProt P33261); experiment: Inhibition of CYP2C19; type: ADME
[18] = molecular target: RAF proto-oncogene serine/threonine-protein kinase (Homo sapiens) (UniProt P04049); experiment: Inhibition of c-Raf at 1.5 uM; values are per cent of control
RAF proto-oncogene serine/threonine-protein kinase (Homo sapiens), sequence (P04049 whole entry): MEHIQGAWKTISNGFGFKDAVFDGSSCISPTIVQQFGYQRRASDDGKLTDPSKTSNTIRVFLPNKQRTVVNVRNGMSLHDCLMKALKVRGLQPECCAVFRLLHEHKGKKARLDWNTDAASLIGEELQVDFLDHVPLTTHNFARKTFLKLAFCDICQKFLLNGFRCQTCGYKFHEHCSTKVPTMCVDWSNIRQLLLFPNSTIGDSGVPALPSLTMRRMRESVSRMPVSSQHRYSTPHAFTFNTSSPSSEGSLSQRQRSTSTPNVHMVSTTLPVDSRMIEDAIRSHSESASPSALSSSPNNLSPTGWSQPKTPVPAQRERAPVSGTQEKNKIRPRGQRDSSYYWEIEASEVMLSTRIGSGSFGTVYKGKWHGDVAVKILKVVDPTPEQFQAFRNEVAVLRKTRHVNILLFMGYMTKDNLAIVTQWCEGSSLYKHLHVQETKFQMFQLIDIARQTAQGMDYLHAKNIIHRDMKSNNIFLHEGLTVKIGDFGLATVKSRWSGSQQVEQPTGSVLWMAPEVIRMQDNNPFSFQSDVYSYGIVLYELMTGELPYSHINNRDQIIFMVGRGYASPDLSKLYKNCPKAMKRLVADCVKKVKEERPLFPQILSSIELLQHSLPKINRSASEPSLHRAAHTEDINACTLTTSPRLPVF

Mitogen-activated protein kinase 14, sequence (Q16539 whole entry): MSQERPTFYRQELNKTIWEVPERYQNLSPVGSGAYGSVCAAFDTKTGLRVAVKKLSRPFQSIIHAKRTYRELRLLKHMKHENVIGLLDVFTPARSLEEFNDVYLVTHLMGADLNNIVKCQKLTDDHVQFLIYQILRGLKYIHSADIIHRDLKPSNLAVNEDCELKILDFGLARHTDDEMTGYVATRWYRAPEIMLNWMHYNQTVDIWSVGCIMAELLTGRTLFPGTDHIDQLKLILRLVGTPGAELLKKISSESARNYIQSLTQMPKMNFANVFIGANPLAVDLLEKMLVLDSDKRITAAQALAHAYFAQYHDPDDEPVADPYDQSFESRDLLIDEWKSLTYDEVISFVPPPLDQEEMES
Cytochrome P450 2D6, sequence (P10635 whole entry): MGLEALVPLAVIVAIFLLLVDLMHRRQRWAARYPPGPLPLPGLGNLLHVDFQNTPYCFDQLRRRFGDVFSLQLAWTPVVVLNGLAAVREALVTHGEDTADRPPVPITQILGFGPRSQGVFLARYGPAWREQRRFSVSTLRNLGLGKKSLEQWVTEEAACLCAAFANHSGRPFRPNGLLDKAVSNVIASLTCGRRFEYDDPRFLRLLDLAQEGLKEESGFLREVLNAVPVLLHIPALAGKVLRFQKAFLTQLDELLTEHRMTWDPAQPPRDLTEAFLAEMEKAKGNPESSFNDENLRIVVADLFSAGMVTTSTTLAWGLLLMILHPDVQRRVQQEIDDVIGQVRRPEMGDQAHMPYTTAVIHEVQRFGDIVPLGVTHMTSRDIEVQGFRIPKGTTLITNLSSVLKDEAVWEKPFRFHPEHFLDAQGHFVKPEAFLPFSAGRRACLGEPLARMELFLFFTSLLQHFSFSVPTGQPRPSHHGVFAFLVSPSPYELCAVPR
Cytochrome P450 2C9, sequence (P11712 whole entry): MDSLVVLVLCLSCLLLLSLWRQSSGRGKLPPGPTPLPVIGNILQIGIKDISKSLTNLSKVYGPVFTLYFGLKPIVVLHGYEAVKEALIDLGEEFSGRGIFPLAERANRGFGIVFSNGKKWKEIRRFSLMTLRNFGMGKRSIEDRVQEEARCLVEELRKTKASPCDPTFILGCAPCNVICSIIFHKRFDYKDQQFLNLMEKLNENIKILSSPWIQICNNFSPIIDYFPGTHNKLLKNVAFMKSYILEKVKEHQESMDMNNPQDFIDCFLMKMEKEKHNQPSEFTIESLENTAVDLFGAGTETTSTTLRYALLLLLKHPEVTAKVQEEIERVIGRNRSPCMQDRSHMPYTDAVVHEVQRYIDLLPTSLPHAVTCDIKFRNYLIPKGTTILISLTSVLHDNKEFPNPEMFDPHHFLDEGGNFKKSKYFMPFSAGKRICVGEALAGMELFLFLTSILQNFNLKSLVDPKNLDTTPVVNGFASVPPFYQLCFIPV
Cytochrome P450 2C19, sequence (P33261 whole entry): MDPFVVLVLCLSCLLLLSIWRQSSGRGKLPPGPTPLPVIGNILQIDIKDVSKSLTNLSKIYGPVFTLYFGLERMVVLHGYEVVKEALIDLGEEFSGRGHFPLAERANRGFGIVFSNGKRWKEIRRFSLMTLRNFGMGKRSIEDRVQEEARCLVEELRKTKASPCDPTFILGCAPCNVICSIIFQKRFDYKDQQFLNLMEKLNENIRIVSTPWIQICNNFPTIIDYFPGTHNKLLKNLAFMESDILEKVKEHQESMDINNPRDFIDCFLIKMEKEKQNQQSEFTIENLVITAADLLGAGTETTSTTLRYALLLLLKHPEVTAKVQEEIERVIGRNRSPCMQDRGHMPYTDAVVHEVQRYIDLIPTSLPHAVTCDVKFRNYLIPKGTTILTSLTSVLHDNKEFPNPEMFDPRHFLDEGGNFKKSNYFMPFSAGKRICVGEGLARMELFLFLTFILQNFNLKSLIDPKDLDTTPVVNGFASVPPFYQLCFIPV

| SMILES | IC50 [1] [nM] | IC50 (Blood) [nM] | IC50 (THP-1) [nM] | AUC(0-inf) [5] [ng·h/mL] | clearance [6] [mL/min/kg] | half-life [7] [h] | bioavailability [8] [%] | Vd [9] [L/kg] | also measured |
| --- | --- | --- | --- | --- | --- | --- | --- | --- | --- |
| Cc1ccc(C(=O)NC2CC2)cc1Oc1cc(=O)n(C)c2c1cnn2-c1cc(F)ccc1F | 6.1 | 16 | 5 | – | – | – | – | – | – |
| Cn1c(=O)cc(Oc2cc(C(=O)NC3CC3)ccc2Cl)c2cnn(-c3cc(F)ccc3F)c21 | 3.3 | 79 | 14 | – | – | – | – | – | solubility [2]: 49 µg/mL (≈ 104 µM); solubility [3]: 24.8 µg/mL (≈ 52.7 µM); solubility [4]: 14.7 µg/mL (≈ 31.2 µM) |
| Cc1ccc(C(=O)NC2CC2)cc1Nc1cc(=O)n(C)c2c1cnn2-c1ccc(F)cc1F | – | 2.4 | 1 | – | – | – | – | – | – |
| Cc1ccc(C(=O)NC2CC2)cc1Oc1cc(=O)n(C)c2c1cnn2-c1cccc(F)c1 | 8.5 | 29 | 12 | – | – | – | – | – | – |
| CCn1c(=O)cc(Nc2cc(C(=O)NC3CC3)ccc2C)c2cnn(-c3ccc(F)cc3)c21 | 4 | 1.9 | 1.1 | – | – | – | – | – | – |
| Cc1ccc(C(=O)NC2CC2)cc1Oc1cc(=O)n(C)c2c1cnn2-c1ccc(F)cc1F | 7.8 | 16 | 3.5 | – | – | – | – | – | solubility [2]: 12.2 µg/mL (≈ 27.1 µM); solubility [3]: 5.7 µg/mL (≈ 12.7 µM); solubility [4]: 5.3 µg/mL (≈ 11.8 µM) |
| CCn1c(=O)cc(Nc2cc(C(=O)NC3CC3)ccc2Cl)c2cnn(-c3ccc(F)cc3)c21 | 1.2 | 0.93 | 1 | 2290 | 6.83 | 3.7 | 45 | 1.8 | – |
| Cn1c(=O)cc(Nc2ccc(F)cc2)c2cnn(-c3c(F)cccc3F)c21 | > 1000 | > 833 | 546 | – | – | – | – | – | – |
| Cc1ccc(C(=O)O)cc1Nc1cc(=O)n(C)c2c1cnn2-c1ccc(F)cc1F | > 1000 | > 2500 | > 2500 | – | – | – | – | – | – |
| CCn1c(=O)cc(Oc2cc(C(=O)NC3CC3)ccc2C)c2cnn(-c3ccc(F)cc3)c21 | 4 | 13 | 1.8 | 1500 | 4.5 | 3.2 | 41 | 1.1 | – |
| Cn1c(=O)cc(Nc2cc(C(=O)NC3CC3)ccc2Cl)c2cnn(-c3ccc(F)cc3F)c21 | – | 1.1 | 0.44 | 4610 | 6.17 | 3.8 | 81 | 1.2 | inhibition in vivo at 0.1 mg/kg (Rattus norvegicus [10]): 83.9%; solubility [2]: 81.7 µg/mL (≈ 174 µM); solubility [3]: 67.1 µg/mL (≈ 143 µM); inhibition in vivo at 0.3 mg/kg (Rattus norvegicus [11]): 98.4%; solubility [4]: 60.6 µg/mL (≈ 129 µM); Cp (Rattus norvegicus [12]): 0.9 ng/mL; inhibition in vivo at 0.01 mg/kg (Rattus norvegicus [13]): 21.6%; inhibition in vivo at 0.03 mg/kg (Rattus norvegicus [14]): 22.6%; IC50 (Cytochrome P450 2D6): 22700 nM; fraction unbound [15]: 0.02; Kp [16]: 0.06; ED50 (Rattus norvegicus [17]): 0.05 mg/kg; IC50 (Cytochrome P450 2C9): 8400 nM; IC50 (Cytochrome P450 2C19): 16000 nM; residual activity [18]: 75% |
| Cn1c(=O)cc(Nc2cc(C(=O)NC3CC3)ccc2Cl)c2cnn(-c3c(F)cccc3F)c21 | 1.1 | 1.5 | 0.62 | 139 | 21.7 | 3.4 | 9 | 1.9 | – |
| Cc1ccc(C(N)=O)cc1Nc1cc(=O)n(C)c2c1cnn2-c1cc(F)ccc1F | 3.7 | 7.1 | 7.5 | – | – | – | – | – | – |
| Cn1c(=O)cc(Nc2ccc(F)cc2F)c2cnn(-c3ccc(F)cc3F)c21 | > 1000 | > 2500 | 937 | – | – | – | – | – | – |
| CCn1c(=O)cc(Nc2cc(C(=O)NC3CC3)ccc2Cl)c2cnn(-c3ccc(F)cc3F)c21 | 1.1 | 1.3 | 0.67 | 776 | 7 | 3.4 | 16 | 1.5 | – |
| Cc1ccncc1Nc1cc(=O)n(C)c2c1cnn2-c1cc(F)ccc1F | 444 | 403 | 208 | – | – | – | – | – | – |
| Cc1ccc(C(=O)NC2CC2)cc1Nc1cc(=O)n(C)c2c1cnn2-c1c(F)cccc1F | 1.9 | 1.3 | 0.87 | 273 | 14.7 | 2.8 | 12 | 1.2 | – |
| Cc1ccc(C(N)=O)cc1Nc1cc(=O)n(C)c2c1cnn2-c1ccc(F)cc1F | 2.6 | 3.4 | 1.9 | – | – | – | – | – | – |
| Cc1ccc(C(=O)NC(C)(C)C)cc1Nc1cc(=O)n(C)c2c1cnn2-c1ccc(F)cc1F | 269 | 204 | 65 | – | – | – | – | – | – |
| Cn1c(=O)cc(Nc2cc(C(=O)NC3CC3)ccc2F)c2cnn(-c3ccc(F)cc3F)c21 | 13 | 19 | 6.7 | – | – | – | – | – | – |
| Cc1ccc(C(=O)NC2CC2)cc1Nc1cc(=O)n(C)c2c1cnn2-c1cc(F)ccc1F | 2.9 | 2.5 | 1 | – | – | – | – | – | – |
| Cc1ccc(C(=O)NC2CC2)cc1Nc1cc(=O)n(C)c2c1cnn2-c1cccc(F)c1 | 3.3 | 1.7 | 1.3 | – | – | – | – | – | – |
| CONC(=O)c1ccc(C)c(Nc2cc(=O)n(C)c3c2cnn3-c2ccc(F)cc2F)c1 | 1.1 | 1.4 | 1.1 | 120 | 43.3 | 3.3 | 15 | 1.7 | – |
| Cn1c(=O)cc(NC2CCOCC2)c2cnn(-c3cccc(F)c3)c21 | > 1000 | > 2500 | > 2500 | – | – | – | – | – | – |
| Cn1c(=O)cc(Nc2cc(C(=O)NC3CC3)ccc2F)c2cnn(-c3c(F)cccc3F)c21 | 1.9 | 8.2 | 3.2 | – | – | – | – | – | – |
| Cn1c(=O)cc(Nc2cc(C(=O)NC3CC3)ccc2Cl)c2cnn(-c3cc(F)ccc3F)c21 | 1.1 | 1.9 | 1.1 | 2160 | 8.67 | 2.1 | 56 | 1.2 | solubility [2]: 35.2 µg/mL (≈ 74.9 µM); solubility [3]: 28.6 µg/mL (≈ 60.9 µM); solubility [4]: 24.9 µg/mL (≈ 53 µM) |
| Cc1ccc(C(=O)NC2CC2)cc1Oc1cc(=O)n(C)c2c1cnn2-c1c(F)cccc1F | 1.4 | 2.6 | 1 | 244 | 10.5 | 2.3 | 7 | 1.3 | – |
